From PMC9279630 (Acta Pharmaceutica Sinica. B, 2021)

Format: in vivo
Settings: mouse
Procedure, shortened: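 Mice dosed i.p.; horizontal brain sections taken at time points over 24 h, treated by laser-assisted chemical transfer with CHCA as matrix, and imaged by MALDI MSI for the test compound and its metabolite. Relative intensities in brain regions and lateral ventricles cross-checked by LC‒MS/MS. Three biological and technical replicates; mean ± SD from three animals.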

Question: Which Tmax (male, ICR, brain, ip, 20 mg/kg) does the source give for `Cc1nc2n(c(=O)c1CCN1CCC(c3noc4cc(F)ccc34)CC1)CCCC2` [RISP, risperidone] here?
Answer: ~15 min

Question: And the “brain regional distribution after 2 h” value (after 2 h, i.p. RISP 20 mg/kg)?
Answer: a small amount of parent drug was only observed in the lateral ventricles

Question: What about the brain regional distribution (after i.p. administration of RISP 20 mg/kg, around peak) of the same molecule?
Answer: mainly observed in the frontal cortex, striatum, and hippocampus regions
